This note sets out measurements from ChEMBL document CHEMBL1141669, “Nitrile analogs of meperidine as high affinity and selective sigma-1 receptor ligands” (Eur J Med Chem, 2008).

Bounds are passed on as bounds.

Experiment [1] in a line: Displacement of [3H]ditolylguanidine from sigma 2 opioid receptor in rat brain cerebellum. Type of experiment: tissue-based. A digest of the protocol: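 σ2 sites labeled with 3 nM [3H]di-o-tolylguanidine, with 300 nM (+)-pentazocine present to mask σ1, in 50 mM Tris–HCl, pH 8.0. Nonspecific binding taken with 10 µM haloperidol. Twelve test-ligand concentrations, incubated 120 min at 25 °C.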

Experiment [2] has as its target Sigma non-opioid intracellular receptor 1 (Rattus norvegicus, UniProt Q9R0C9). Nature of the experiment: Displacement of [3H](+)-pentazocine from sigma 1 opioid receptor in rat brain cerebellum. Type of experiment: tissue-based. A digest of the protocol: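 σ1 radioligand binding with 5 nM [3H](+)-pentazocine in 50 mM Tris–HCl, pH 8.0. Nonspecific binding defined with 10 µM haloperidol. Test ligand at twelve concentrations, 120 min at 25 °C.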

The species named for experiment [3] is Rattus norvegicus. Nature of the experiment: Selectivity ratio of Ki for rat sigma 2 opioid receptor to Ki for rat sigma 1 opioid receptor.
Experiment [4] deals with Kappa-type opioid receptor (Homo sapiens, UniProt P41145). Nature of the experiment: Binding affinity to kappa opioid receptor.
The target of experiment [5] is Mu-type opioid receptor (Homo sapiens, UniProt P35372). Nature of the experiment: Binding affinity to mu opioid receptor.
For experiment [6], the target named is Delta-type opioid receptor (Homo sapiens, UniProt P41143). The experiment can be described thus: Binding affinity to delta opioid receptor.
Delta-type opioid receptor, sequence (P41143 whole entry): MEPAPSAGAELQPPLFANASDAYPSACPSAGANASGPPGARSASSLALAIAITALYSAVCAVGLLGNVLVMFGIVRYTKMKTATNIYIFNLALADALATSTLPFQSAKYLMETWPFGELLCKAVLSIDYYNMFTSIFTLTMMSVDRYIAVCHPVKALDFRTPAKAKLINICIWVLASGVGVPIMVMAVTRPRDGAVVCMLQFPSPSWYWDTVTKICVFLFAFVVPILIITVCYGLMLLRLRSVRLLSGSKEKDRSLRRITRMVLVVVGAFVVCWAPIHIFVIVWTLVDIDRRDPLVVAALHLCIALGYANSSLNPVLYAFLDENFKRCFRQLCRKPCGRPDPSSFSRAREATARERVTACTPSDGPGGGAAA

Sigma non-opioid intracellular receptor 1, sequence (Q9R0C9 whole entry): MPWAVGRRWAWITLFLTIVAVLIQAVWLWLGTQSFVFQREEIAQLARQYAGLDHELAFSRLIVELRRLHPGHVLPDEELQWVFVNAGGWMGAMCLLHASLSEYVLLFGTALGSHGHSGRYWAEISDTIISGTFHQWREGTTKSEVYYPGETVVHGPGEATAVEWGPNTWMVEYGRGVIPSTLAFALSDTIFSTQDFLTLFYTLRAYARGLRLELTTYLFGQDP
Mu-type opioid receptor, sequence (P35372 whole entry): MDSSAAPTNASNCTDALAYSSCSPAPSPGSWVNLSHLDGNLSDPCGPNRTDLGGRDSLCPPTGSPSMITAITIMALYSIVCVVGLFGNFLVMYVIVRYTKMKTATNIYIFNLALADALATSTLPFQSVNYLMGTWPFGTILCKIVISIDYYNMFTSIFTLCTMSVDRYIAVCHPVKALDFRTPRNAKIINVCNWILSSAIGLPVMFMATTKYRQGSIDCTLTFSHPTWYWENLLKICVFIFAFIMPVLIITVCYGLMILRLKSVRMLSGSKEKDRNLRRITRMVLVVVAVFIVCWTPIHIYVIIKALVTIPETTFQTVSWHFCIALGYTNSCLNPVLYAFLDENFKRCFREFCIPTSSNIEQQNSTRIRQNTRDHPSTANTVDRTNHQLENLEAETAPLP
Kappa-type opioid receptor, sequence (P41145 whole entry): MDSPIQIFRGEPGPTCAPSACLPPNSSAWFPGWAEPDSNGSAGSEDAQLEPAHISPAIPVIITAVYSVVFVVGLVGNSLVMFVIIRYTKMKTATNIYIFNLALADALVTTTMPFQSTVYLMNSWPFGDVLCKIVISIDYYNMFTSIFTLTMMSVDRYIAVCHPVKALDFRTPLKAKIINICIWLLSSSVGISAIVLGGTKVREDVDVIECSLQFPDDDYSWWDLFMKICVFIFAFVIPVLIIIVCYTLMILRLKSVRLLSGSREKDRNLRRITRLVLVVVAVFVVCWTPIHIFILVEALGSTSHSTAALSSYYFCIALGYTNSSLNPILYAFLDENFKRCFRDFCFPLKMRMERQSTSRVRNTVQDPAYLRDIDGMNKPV

On to `CCCN1CCC(C#N)(c2ccccc2)CC1`, for which the figures for the Ki in experiment [1] and in experiment [2] were 0.143 µM and 0.0017 µM, respectively. For the same compound, in experiment [3], the Ratio Ki is 84.
Regarding `c1ccc(CCN2CCCCC2)cc1` [1-PHENETHYLPIPERIDINE], the Ki in experiment [1] stood at 0.138 µM; in experiment [2] it was 0.03 µM. In addition, the Ratio Ki in experiment [3] is 5.
For the compound `N#CC1(c2ccccc2)CCN(CCCCc2ccccc2)CC1`, the Ki is greater than 10 µM in experiment [4]; 1.31 µM in experiment [1]; 0.049 µM in experiment [2]; 9.8 µM in experiment [5]; greater than 10 µM in experiment [6]. Also, the Ratio Ki in experiment [3] is 27.
For `C=C(C)CN1CCC(C#N)(c2ccccc2)CC1`, the Ki is greater than 10 µM in experiment [4]; 0.482 µM in experiment [1]; 0.0037 µM in experiment [2]; greater than 10 µM in experiment [5]; 5 µM in experiment [6]. The Ratio Ki in experiment [3] amounted to 130.
As to `N#CC1(c2ccccc2)CCN(CCc2ccccc2)CC1`, the Ki in experiment [1] was determined as 0.118 µM; in experiment [2] it was 0.0033 µM. Further, the Ratio Ki in experiment [3] came out at 36.
For `N#CC1(c2ccccc2)CCN(Cc2ccccc2)CC1`, the Ki in experiment [4] was greater than 10 µM; in experiment [1], 0.657 µM; in experiment [2], 0.00041 µM; in experiment [5], 5.9 µM; in experiment [6] it was greater than 10 µM. Moreover, the Ratio Ki in experiment [3] was 1600.
With `CC(C)CN1CCC(C#N)(c2ccccc2)CC1`, the inhibitory constant (Ki) in experiment [1] amounted to 0.063 µM; in experiment [2], 0.00035 µM. In addition, in experiment [3], the Ratio Ki came to 180.
Turning to `CN1CCC(C#N)(c2ccccc2)CC1`, the Ki in experiment [4] is greater than 10 µM; in experiment [1], 2.14 µM; in experiment [2], 0.113 µM; in experiment [5] it was greater than 10 µM; in experiment [6], greater than 10 µM. The Ratio Ki in experiment [3] stood at 19.
In the case of `C=CCN1CCC(C#N)(c2ccccc2)CC1`, the Ki is greater than 10 µM in experiment [4]; 0.662 µM in experiment [1]; 0.0022 µM in experiment [2]; greater than 10 µM in experiment [5]; greater than 10 µM in experiment [6]. Also, the Ratio Ki in experiment [3] turned out to be 300.
`N#CC1(c2ccccc2)CCN(CCCc2ccccc2)CC1`: the Ki in experiment [1] turned out to be 0.046 µM; in experiment [2], 0.00038 µM. Moreover, the Ratio Ki in experiment [3] stood at 120.
For `c1ccc(CCN2CCN(c3ccccn3)CC2)cc1` the same measures were 0.17 µM, 0.322 µM and 0.53.
